Measurements taken from ChEMBL document CHEMBL5108039, “Piperazine tethered bergenin heterocyclic hybrids: design, synthesis, anticancer activity, and molecular docking studies” (RSC Med Chem, 2022).
pIC50: −log10 of the molar value.

Assays:
[1] = Cytotoxicity against human BEAS-2B cells assessed as cell growth inhibition; format: toxicity, cell-based
Summary of the method: (§1)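 Compounds were dissolved in sterile DMSO as 10 mg ml−1 stocks and tested in vitro for cytotoxicity in a cell-line panel, with DMSO (0.01%) as vehicle control and doxorubicin as standard. Mean IC50 values were reported, and the normal lung epithelial cells were tested up to 100 μM.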

[2] = tested on: A549; assay: Cytotoxicity against human A549 cells assessed as cell growth inhibition; format: functional, cell-based; summary of the method: as §1
[3] = tested on: MCF7; assay: Cytotoxicity against human MCF7 cells assessed as cell growth inhibition; format: functional, cell-based
Summary of the method: (§2)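 Compounds were dissolved in sterile DMSO as 10 mg ml−1 stocks and tested for in vitro growth inhibition of human cancer cell lines. Doxorubicin was the standard drug and DMSO (0.01%) the vehicle control. IC50 values are reported as means.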

[4] = tested on: CAL-27; assay: Cytotoxicity against human CAL-27 cells assessed as cell growth inhibition; format: functional, cell-based; summary of the method: as §2
[5] = tested on: SCC-9; assay: Cytotoxicity against human SCC-9 cells assessed as cell growth inhibition; format: functional, cell-based; summary of the method: as §2
[6] = tested on: HCT-15; assay: Cytotoxicity against human HCT-15 cells assessed as cell growth inhibition; format: functional, cell-based; summary of the method: as §2

Compound	pIC50 [1]	pIC50 [2]	pIC50 [3]	pIC50 [4]	pIC50 [5]	pIC50 [6]
COc1c(O)c(CN2CCN(CC(=O)Nc3nc(-c4ccc5ccccc5c4)cs3)CC2)c2c(c1O)C1O[C@H](CO)[C@@H](O)[C@H](O)C1OC2=O (some centres undefined)	< 4.00	4.39	4.60	4.37	< 4.00	< 4.00
COc1c(O)c(CN2CCN(CC(=O)Nc3nc(-c4ccc(Cl)cc4)cs3)CC2)c2c(c1O)C1O[C@H](CO)[C@@H](O)[C@H](O)C1OC2=O (some centres undefined)	< 4.00	4.30	4.43	4.33	< 4.00	< 4.00
COc1c(O)c(CN2CCN(S(=O)(=O)c3ccc(F)c(F)c3F)CC2)c2c(c1O)C1O[C@H](CO)[C@@H](O)[C@H](O)C1OC2=O (some centres undefined)	< 4.00	< 4.00	< 4.00	< 4.00	< 4.00	< 4.00
COc1c(O)c(CN2CCN(S(=O)(=O)c3ccc(F)c(F)c3)CC2)c2c(c1O)C1O[C@H](CO)[C@@H](O)[C@H](O)C1OC2=O (some centres undefined)	< 4.00	< 4.00	< 4.00	< 4.00	< 4.00	< 4.00
COc1c(O)c(CN2CCN(S(=O)(=O)c3ccc(Br)cc3)CC2)c2c(c1O)C1O[C@H](CO)[C@@H](O)[C@H](O)C1OC2=O (some centres undefined)	4.65	< 4.00	< 4.00	< 4.00	< 4.00	< 4.00
COc1c(O)c(CN2CCN(CC(=O)Nc3nc(-c4cccc5ccccc45)cs3)CC2)c2c(c1O)C1O[C@H](CO)[C@@H](O)[C@H](O)C1OC2=O (some centres undefined)	4.08	< 4.00	< 4.00	4.24	4.18	4.06
COc1c(O)cc2c(c1O)C1O[C@H](CO)[C@@H](O)[C@H](O)C1OC2=O (some centres undefined)	< 4.00	< 4.00	< 4.00	< 4.00	< 4.00	< 4.00
COc1c(O)c(CN2CCN(S(=O)(=O)c3ccc(F)c(Cl)c3)CC2)c2c(c1O)C1O[C@H](CO)[C@@H](O)[C@H](O)C1OC2=O (some centres undefined)	< 4.00	< 4.00	< 4.00	4.03	< 4.00	< 4.00
COc1c(O)c(CN2CCN(CC(=O)Nc3nc4ccc(F)cc4s3)CC2)c2c(c1O)C1O[C@H](CO)[C@@H](O)[C@H](O)C1OC2=O (some centres undefined)	< 4.00	< 4.00	< 4.00	4.28	< 4.00	< 4.00
COc1c(O)c(CN2CCN(CC(=O)Nc3nc4c(Cl)cccc4s3)CC2)c2c(c1O)C1O[C@H](CO)[C@@H](O)[C@H](O)C1OC2=O (some centres undefined)	4.66	4.65	4.71	4.81	4.76	4.52
COc1ccc(S(=O)(=O)N2CCN(Cc3c(O)c(OC)c(O)c4c3C(=O)OC3C4O[C@H](CO)[C@@H](O)[C@@H]3O)CC2)cc1OC (some centres undefined)	< 4.00	< 4.00	< 4.00	< 4.00	< 4.00	< 4.00
COc1ccc(S(=O)(=O)N2CCN(Cc3c(O)c(OC)c(O)c4c3C(=O)OC3C4O[C@H](CO)[C@@H](O)[C@@H]3O)CC2)cc1 (some centres undefined)	< 4.00	< 4.00	< 4.00	< 4.00	< 4.00	< 4.00
COc1c(O)c(CN2CCN(S(=O)(=O)c3ccc(OC(F)(F)F)cc3)CC2)c2c(c1O)C1O[C@H](CO)[C@@H](O)[C@H](O)C1OC2=O (some centres undefined)	< 4.00	< 4.00	< 4.00	< 4.00	< 4.00	< 4.00
COc1c(O)c(CN2CCN(S(=O)(=O)c3ccccc3)CC2)c2c(c1O)C1O[C@H](CO)[C@@H](O)[C@H](O)C1OC2=O (some centres undefined)	< 4.00	< 4.00	< 4.00	4.07	< 4.00	< 4.00
